Results reported in ChEMBL document CHEMBL1129996, “1-Aryl-3,5-dihydro-4H-2,3-benzodiazepin-4-ones: novel AMPA receptor antagonists” (J Med Chem, 1997).
Several values for one entry are separate records, joined by “and”; a condition that tells them apart may be missing. Equal values may be shown once.

How the values were obtained:
Mus musculus [1] = assay: Anticonvulsant activity against clonic phase of the audiogenic seizures in DBA / 2 mice 30 min after ip administration at a dose range 10-120 uM/kg; type: functional; conditions: 0.5 h
Summary of the method: (§1)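 Groups of 10 DBA/2 mice of either sex; drug ip (0.1 mL/10 g) as fresh solution in 50% DMSO/50% saline, 30 min before auditory stimulation (12-16 kHz, 109 dB, 60 s or until tonic extension) under perspex dome after 60 s habituation. Latency and incidence of wild running, clonic and tonic phases scored; ED50 (95% confidence limits) by Litchfield-Wilcoxon.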

Mus musculus [2] = assay: Anticonvulsant activity against tonic phase of the audiogenic seizures in DBA / 2 mice 30 min after ip administration at a dose range 10-120 uM/kg; type: functional; conditions: 0.5 h; summary of the method: as §1
[3] = Relative lipophilicity of compound; type: physicochemical; conditions: reversed-phase TLC, acetone/water 2:1
Summary of the method: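 Reversed-phase TLC type lipophilicity: plates dried 105 °C 1 h, mobile phase acetone:water 2:1, 1 µL of 3 mg/mL CHCl3 solution spotted; five runs with varied positions, mean Rf converted as Rm = log[(1/Rf) - 1].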

[4] = Motor toxicity in 50% of mice on locomotion assessed by Rotarod test following 30 min ip administration; type: organism-based; conditions: mouse, in vivo
Summary of the method: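 Male Swiss mice (20-26 g, 48-54 days), groups of 10, trained on rotarod (3 cm, 8 rpm); tested 30 min after ip dosing. Impairment = failure to stay on for 2 min; TD50 (95% confidence limits) by Litchfield-Wilcoxon.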

Mus musculus [5] = assay: Anticonvulsant activity against the maximal electroshock in Swiss mice after 45 minutes pretreatment at a dose range 10-150 uM/kg; type: functional
Summary of the method: (§2)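 Swiss mice dosed ip in 50% DMSO/50% saline 45 min before ear-clip electroshock (50 mA, 20 ms pulses, 35 Hz, 400 ms). Protection = abolition of tonic hindlimb extension. Usually 4-5 doses with 8-10 mice each; ED50 (95% confidence limits) by Litchfield-Wilcoxon.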

Mus musculus [6] = assay: Pentylenetetrazole-induced seizures in Swiss mice after 45 min pretreatment at a dose range 10-150 uM/kg; type: functional
Mus musculus [7] = assay: Anticonvulsant activity against tonic phase of the audiogenic seizures in DBA / 2 mice 30 min after ip administration at a dose range 10-100 uM/kg; type: functional; conditions: 0.5 h; summary of the method: as §1
Mus musculus [8] = assay: Anticonvulsant activity against the clonic seizures induced by icv injection of AMPA in DBA / 2 mice at a dose range of 10-200 uM/kg; type: functional; conditions: central
Mus musculus [9] = assay: Anticonvulsant activity against the maximal electroshock in Swiss mice after 45 minutes pretreatment at a dose range 10-100 uM/kg; type: functional; summary of the method: as §2
Mus musculus [10] = assay: Anticonvulsant activity against the tonic seizures induced by icv injection of AMPA in DBA / 2 mice at a dose range of 10-200 uM/kg; type: functional; conditions: central
Mus musculus [11] = assay: Pentylenetetrazole-induced seizures in Swiss mice after 45 min pretreatment at a dose range 10-100 uM/kg; type: functional
Summary of the method: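 Male Swiss mice (20-26 g), compound ip in 50% DMSO/50% saline 45 min before sc pentylenetetrazole at CD97 (85 mg/kg), then observed 30 min. Protection is absence of clonic spasms lasting at least 5 s. Typically 4-5 doses, 8-10 mice per dose. ED50 with 95% confidence limits by Litchfield and Wilcoxon.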

Mus musculus [12] = species on record: Mus musculus; assay: Audiogenic seizures after concomitant treatment with Flumazenil (24.72 uM) in DBA / 2 mice clonic phase; type: functional
Mus musculus [13] = species on record: Mus musculus; assay: Audiogenic seizures after concomitant treatment with Flumazenil (24.72 uM) in DBA / 2 mice tonic phase; type: functional
Mus musculus [14] = species on record: Mus musculus; assay: Audiogenic seizures after concomitant treatment with Flumazenil (8.24 uM) in DBA / 2 mice clonic phase; type: functional
Mus musculus [15] = species on record: Mus musculus; assay: Audiogenic seizures after concomitant treatment with Flumazenil (8.24 uM) in DBA / 2 mice tonic phase; type: functional
Mus musculus [16] = assay: Audiogenic seizures after pretreatment with Aniracetam in DBA / 2 mice clonic phase at a dose range of 33-300 uM/kg; type: functional
Summary of the method: (§3)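 DBA/2 mice pretreated with aniracetam 50 nmol icv 60 min before auditory testing, with ip 2,3-benzodiazepine; audiogenic clonic and tonic phases scored; ED50 by Litchfield-Wilcoxon.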

Mus musculus [17] = assay: Audiogenic seizures after pretreatment with Aniracetam in DBA / 2 mice tonic phase at a dose range of 33-300 uM/kg; type: functional; summary of the method: as §3
[18] = Therapeutic index it is the ratio between TD50 and ED50 (from the clonic phase of the audiogenic seizures); conditions: read-out: TI
Summary of the method: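 Therapeutic index computed as rotarod TD50 divided by ED50 for the clonic phase of audiogenic seizures in DBA/2 mice.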

Mus musculus [19] = assay: Anticonvulsant activity against tonic phase of the audiogenic seizures in DBA / 2 mice 30 min after ip administration at a dose range 33-200 uM/kg; type: functional; conditions: 0.5 h; summary of the method: as §1
Mus musculus [20] = assay: Anticonvulsant activity against clonic phase of the audiogenic seizures in DBA / 2 mice 30 min after ip administration at a dose range 33-200 uM/kg; type: functional; conditions: 0.5 h; summary of the method: as §1
Mus musculus [21] = assay: Anticonvulsant activity against the maximal electroshock in Swiss mice after 45 minutes pretreatment at a dose range 33-200 uM/kg; type: functional; summary of the method: as §2
Mus musculus [22] = assay: Pentylenetetrazole-induced seizures in Swiss mice after 45 min pretreatment at a dose range 33-200 uM/kg; type: functional
Mus musculus [23] = assay: Anticonvulsant activity against tonic phase of the audiogenic seizures in DBA / 2 mice 30 min after ip administration at a dose range 33-66 uM/kg; type: functional; conditions: 0.5 h; summary of the method: as §1
Mus musculus [24] = assay: Anticonvulsant activity against clonic phase of the audiogenic seizures in DBA / 2 mice 30 min after ip administration at a dose range 33-66 uM/kg; type: functional; conditions: 0.5 h; summary of the method: as §1
Mus musculus [25] = assay: Anticonvulsant activity against clonic phase of the audiogenic seizures in DBA / 2 mice 30 min after ip administration at a dose range 10-100 uM/kg; type: functional; conditions: 0.5 h; summary of the method: as §1

In the case of `COc1cc2c(cc1OC)C(c1ccc(C#N)cc1)=NN(C)C(=O)C2`, the ED50 (Mus musculus [1]) is reported as > 120 µmol/kg and > 44 mg/kg, the ED50 (Mus musculus [2]) is reported as > 120 µmol/kg and > 44 mg/kg and the Rm [3] is reported as -0.031. It also gave a TD50 at 0.5 h [4] greater than 150 µmol/kg.
With `COc1cc2c(cc1OC)C(c1ccc([N+](=O)[O-])cc1)=NN(C)C(=O)C2` the ED50 (Mus musculus [1]) was > 120 µmol/kg and > 44 mg/kg, the ED50 (Mus musculus [2]) was > 120 µmol/kg and > 44 mg/kg and the ED50 (Mus musculus [5]) was greater than 150 µmol/kg. For the same compound, the ED50 (Mus musculus [6]) was greater than 150 µmol/kg, the Rm [3] was 0.11 and the TD50 at 0.5 h [4] was greater than 150 µmol/kg.
For `COc1cc2c(cc1OC)C(c1ccccc1)=NNC(=O)C2`, the ED50 (Mus musculus [7]) was 31.8 µmol/kg and 9.41 mg/kg, the ED50 (Mus musculus [8]) was 66 µmol/kg and the ED50 (Mus musculus [9]) was 35.8 µmol/kg. It also gave an ED50 (Mus musculus [10]) of 42.6 µmol/kg, an ED50 (Mus musculus [11]) of 68.2 µmol/kg and an ED50 (Mus musculus [12]) of 50.9 µmol/kg. It also gave an ED50 (Mus musculus [13]) of 41.3 µmol/kg, an ED50 (Mus musculus [14]) of 38.2 µmol/kg and an ED50 (Mus musculus [15]) of 35.8 µmol/kg. For the same compound, the ED50 (Mus musculus [16]) was 215 µmol/kg, the ED50 (Mus musculus [17]) was 157 µmol/kg and the Rm [3] was -0.012. For the same compound, the therapeutic index (TD50/ED50) [18] was 4.2 and the TD50 at 0.5 h [4] was 142 µmol/kg.
For `COc1ccc2c(c1)CC(=O)NN=C2c1ccccc1`, the ED50 (Mus musculus [19]) was 64.8 µmol/kg and 17.2 mg/kg, the ED50 (Mus musculus [20]) was 75.5 µmol/kg and 20 mg/kg and the ED50 (Mus musculus [21]) was 73.4 µmol/kg. It also gave an ED50 (Mus musculus [22]) of 98.2 µmol/kg, a Rm [3] of -0.052 and a therapeutic index (TD50/ED50) [18] of 2.6. It also gave a TD50 at 0.5 h [4] of 197 µmol/kg.
For `COc1cc2c(cc1OC)C(c1ccc(C#N)cc1)=NNC(=O)C2`, the ED50 (Mus musculus [1]) was > 120 µmol/kg and > 44 mg/kg, the ED50 (Mus musculus [2]) was > 120 µmol/kg and > 44 mg/kg and the ED50 (Mus musculus [5]) was greater than 150 µmol/kg. For the same compound, the ED50 (Mus musculus [6]) was greater than 150 µmol/kg, the Rm [3] was -0.218 and the TD50 at 0.5 h [4] was greater than 150 µmol/kg.
With `COc1cc2c(cc1OC)C(c1ccc(Cl)cc1)=NN(C)C(=O)C2` the ED50 (Mus musculus [23]) was 38.6 µmol/kg and 13.3 mg/kg, the Rm [3] was 0.25 and the ED50 (Mus musculus [24]) was 41.2 µmol/kg and 14.2 mg/kg.
For `COc1cc2c(cc1OC)C(c1ccc(Cl)cc1)=NNC(=O)C2`, the ED50 (Mus musculus [19]) was 75.3 µmol/kg and 24.8 mg/kg, the ED50 (Mus musculus [20]) was 102 µmol/kg and 33.7 mg/kg and the ED50 (Mus musculus [21]) was 115 µmol/kg. For the same compound, the ED50 (Mus musculus [22]) was 145 µmol/kg, the Rm [3] was 0.017 and the therapeutic index (TD50/ED50) [18] was 2.3. For the same compound, the TD50 at 0.5 h [4] was 240 µmol/kg.
With `COc1cc2c(cc1OC)C(c1ccc(N(C(C)=O)C(C)=O)cc1)=NN(C(C)=O)C(=O)C2` the ED50 (Mus musculus [7]) was 43.9 µmol/kg and 19.2 mg/kg, the ED50 (Mus musculus [25]) was 56.8 µmol/kg and 24.8 mg/kg and the Rm [3] was -0.673.
With `COc1cc2c(cc1OC)C(c1cccc([N+](=O)[O-])c1)=NN(C)C(=O)C2` the ED50 (Mus musculus [1]) was > 120 µmol/kg and > 44 mg/kg, the ED50 (Mus musculus [2]) was > 120 µmol/kg and > 44 mg/kg and the Rm [3] was 0.052.
